Published values from different studies.
Protocols differ between the studies behind these lines.
KDM1A: Lysine-specific histone demethylase 1A (KDM1A, Homo sapiens, UniProt O60341)
TRIM24: Transcription intermediary factor 1-alpha (TRIM24, Homo sapiens, UniProt O15164)

| SMILES | target | effect on | action | method | concentration | quantity | value |
| --- | --- | --- | --- | --- | --- | --- | --- |
| O=C(O)c1ccc(CN2CCC(CN[C@@H]3C[C@H]3c3ccccc3)CC2)cc1 | KDM1A | enzyme activity | inhibitor |  |  | KI (inactivation) | 2.14 µM |
| Oc1ccc(-c2nc(-c3ccncc3)c(-c3ccc(F)cc3)[nH]2)cc1 | TRIM24 | thermal stability |  | DSF | 10 µM | ΔTm | -0.23 °C |
| NS(=O)(=O)c1ccc(Nc2nc(-c3ccc(F)cc3)c3ccccc3n2)cc1 | Bromodomain-containing protein 3, BD1 (BRD3, Homo sapiens, UniProt Q15059) | binding |  | competition with immobilised ligand | 1 µM | remaining binding | 1% |
| Cc1cnc(Nc2ccc(OCCN3CCCC3)cc2)nc1Nc1cccc(S(=O)(=O)NC(C)(C)C)c1 | Bromodomain-containing protein 3, BD2 (BRD3, Homo sapiens, UniProt Q15059) | thermal stability |  | DSF | 10 µM | ΔTm | 3.4 °C |
| Cc1cc2c(cc1N1C(=O)c3cccc4c(Cl)ccc(c34)C1=O)n(C)c(=O)n2C | SP140L (Homo sapiens, UniProt Q9H930) | thermal stability |  | DSF | 10 µM | ΔTm | -1.4 °C |
| COC(=O)[C@@H]1Cc2c([nH]c3ccccc23)[C@H](c2ccc(OC)c(OC)c2)N1C(=O)CCl | cGMP-specific 3',5'-cyclic phosphodiesterase (PDE5A, Homo sapiens, UniProt O76074) | enzyme activity | inhibitor | FP | 50 µM | inhibition | 48% |
| C[S+]([O-])c1ccc(-c2nc(-c3ccncc3)c(-c3ccc(F)cc3)[nH]2)cc1 (stereo not drawn) | TRIM24 | thermal stability |  | DSF | 10 µM | ΔTm | 1.4 °C |
| O=C(c1ccc(F)cc1)N(Cc1ccccc1)C1CCCCC1 | Endothelin-1 receptor (EDNRA, Homo sapiens, UniProt P25101) | cell-free assay |  |  | 10 µM | inhibition | 0% |
| CN1CCN(C(=O)[C@H](CCCN[C@@H]2C[C@H]2c2ccc(F)cc2)NC(=O)c2ccc(-n3ccnn3)cc2)CC1 | KDM1A | enzyme activity | inhibitor |  |  | KI (inactivation) | 1.19 µM |
| CC(=O)N[C@H](C(=O)N[C@H](C(=O)N[C@@H](Cc1ccccc1)C(=O)N[C@H](C(=O)N[C@@H](CO)C(=O)N[C@@H](Cc1c[nH]c2ccccc12)C(=O)N[C@@H](CCC(=O)O)C(=O)N[C@@H](CCC(=O)O)C(=O)N[C@@H](Cc1ccc(O)cc1)C(=O)N[C@@H](CC(C)C)C(=O)N[C@@H](CC(=O)O)C(=O)N[C@@H](Cc1c[nH]c2ccccc12)C(=O)N[C@H](C(N)=O)C(C)C)[C@@H](C)O)C(C)C)[C@@H](C)O | Proprotein convertase subtilisin/kexin type 9 (PCSK9, Homo sapiens, UniProt Q8NBP7) | binding |  | SPR |  | koff | 0.173 s⁻¹ |
| COc1cc2c(NC3CCN(C(C)C)CC3)nc(C3CCCCC3)nc2cc1OCCCN1CCCC1 | Histone-lysine N-methyltransferase EHMT1 (EHMT1, Homo sapiens, UniProt Q9H9B1) | thermal stability |  | DSF | 100 µM | ΔTm | 8 °C |
| Nc1ncnc2occ(-c3ccc(NC(=O)Nc4cc(C(F)(F)F)ccc4F)cc3)c12 | Cyclin-dependent kinase 15 (CDK15, Homo sapiens, UniProt Q96Q40) | cell-free assay | inhibitor |  | 20 µM | remaining signal | 1.1% |
